{"data": "Results collected from several papers", "target": "Serine/threonine-protein kinase pim-1 (PIM1, Homo sapiens, UniProt P11309)", "note": "Compare with care: the assays were run in different laboratories."}
{"Structure (SMILES)": "COc1cnc(Nc2cccc(S(N)(=O)=O)c2)nc1N1CCN(c2ccccc2)CC1", "assay": "binding, competition with immobilised ligand", "setting": "1 µM", "remaining binding [%]": 95}
{"Structure (SMILES)": "Cc1cc(NC(=O)c2cccc(S(F)(F)(F)(F)F)c2)cc(-n2ccn3nc(-c4cccnc4)cc23)c1", "assay": "cell-free assay, competition with immobilised ligand", "setting": "1 µM", "remaining binding [%]": 95.6}
{"Structure (SMILES)": "O=C(NCCCN1CCOCC1)c1ccc(Nc2nccc(-c3cc4ccccc4s3)n2)cc1", "assay": "binding, competition with immobilised ligand", "setting": "1 µM", "remaining binding [%]": 85}
{"Structure (SMILES)": "CN(c1nccc(-c2cnn3ncccc23)n1)C1CC1", "assay": "binding", "setting": "1 µM", "remaining binding [%]": 100}
{"Structure (SMILES)": "CNC(=O)c1ccc(Nc2ncc(C(F)(F)F)c(NCc3nccnc3N(C)S(C)(=O)=O)n2)cc1", "assay": "cell-free assay, competition with immobilised ligand", "setting": "0.1 µM", "remaining binding [%]": 93}
{"Structure (SMILES)": "O=C(c1ccc(Nc2nccc(-c3cc4ccccc4s3)n2)cc1)N1CCC(N2CCCC2)CC1", "assay": "binding, competition with immobilised ligand", "setting": "1 µM", "remaining binding [%]": 75}
{"Structure (SMILES)": "COc1cnc(Nc2cccc(S(N)(=O)=O)c2)nc1N1CCN(c2ccccc2)C(=O)C1", "assay": "binding, competition with immobilised ligand", "setting": "1 µM", "remaining binding [%]": 100}
{"Structure (SMILES)": "N[C@H]1CCN(c2nccc(-c3cnn4ncccc34)n2)C1", "assay": "binding", "setting": "1 µM", "remaining binding [%]": 99}
{"Structure (SMILES)": "C=CC(=O)N1CCC(C(=O)NCC(=O)N2CCN(c3nc(-c4cnc(N)nc4C(F)F)nc(N4CCOCC4)n3)CC2)CC1", "assay": "binding, competition with immobilised ligand", "setting": "1 µM", "remaining binding [%]": 95}
{"Structure (SMILES)": "CC1CCCN1c1nccc(-c2cnn3ncccc23)n1 (stereo not shown)", "assay": "binding", "setting": "1 µM", "remaining binding [%]": 100}
{"Structure (SMILES)": "CCC(=N\\O)/C(C)=C/c1ccc(F)cc1", "assay": "cell-free assay, competition with immobilised ligand", "setting": "1 µM", "remaining binding [%]": 85}
{"Structure (SMILES)": "Cc1cnc(Nc2ccc(C(=O)N3CCC(N4CCCC4)CC3)cc2)nc1-c1cc2ccccc2s1", "assay": "binding, competition with immobilised ligand", "setting": "1 µM", "remaining binding [%]": 75}
{"Structure (SMILES)": "Cn1nc(C(=O)NCc2ccc(C(=O)O)cc2)cc1-c1ccc2[nH]ccc2c1", "assay": "cell-free assay, competition with immobilised ligand", "setting": "0.1 µM", "remaining binding [%]": 91}
{"Structure (SMILES)": "CCN1CCN(Cc2ccc(C(=O)Nc3ccc(C)c(Oc4ccc5c(c4)CC(=O)N5)c3)cc2C(F)(F)F)CC1", "assay": "binding, competition with immobilised ligand", "setting": "1 µM", "remaining binding [%]": 100}
{"Structure (SMILES)": "Nc1cnc(N2CCc3cc(S(=O)(=O)Nc4c(F)cc(Cl)cc4F)cc(N4CCCC4=O)c32)nc1", "assay": "cell-free assay, competition with immobilised ligand", "setting": "1 µM", "remaining binding [%]": 88}
{"Structure (SMILES)": "CN(C)c1ncc(F)c(-c2cnn3ncccc23)n1", "assay": "binding", "setting": "1 µM", "remaining binding [%]": 82}
{"Structure (SMILES)": "O=C(Nc1c[nH]nc1C(=O)NC1CCNCC1)c1cc(F)cc(F)c1", "assay": "binding, competition with immobilised ligand", "setting": "1 µM", "remaining binding [%]": 100}
{"Structure (SMILES)": "N#Cc1ccccc1CSc1nnc2c(n1)[nH]c1ccccc12", "assay": "binding, competition with immobilised ligand", "setting": "10 µM", "remaining binding [%]": 90}
{"Structure (SMILES)": "CN(C)c1nccc(-c2cnc3ncccn23)n1", "assay": "binding", "setting": "1 µM", "remaining binding [%]": 82}
{"Structure (SMILES)": "CCCCN(CCCC)C(=O)CN1C[C@H](c2cc(OC)c3c(c2)OCO3)[C@@H](C(=O)O)[C@@H]1CC(C)(C)CCC", "assay": "cell-free assay, competition with immobilised ligand", "setting": "1 µM", "remaining binding [%]": 100}
{"Structure (SMILES)": "C[C@@H]1CCN(c2nccc(-c3cnn4ncccc34)n2)C1", "assay": "binding", "setting": "1 µM", "remaining binding [%]": 84}
{"Structure (SMILES)": "CC(=O)C1=C(C)N(c2cccc(C(F)(F)F)c2)C(=O)N[C@@H]1c1ccc(C#N)nc1", "assay": "cell-free assay, competition with immobilised ligand", "setting": "1 µM", "remaining binding [%]": 100}
{"Structure (SMILES)": "CN(CCCC(F)(F)F)c1nccc(-c2cnn3ncccc23)n1", "assay": "binding", "setting": "1 µM", "remaining binding [%]": 98}
{"Structure (SMILES)": "Cc1cc(-n2nc(Cc3cc(F)cc(C(F)(F)F)c3)nc2C)ccc1C(N)=O", "assay": "cell-free assay, competition with immobilised ligand", "setting": "1 µM", "remaining binding [%]": 100}
{"Structure (SMILES)": "C[C@@H]1CN(c2ccc3ncc(-c4ccc5[nH]nc(C6CC6)c5c4)n3n2)C[C@H](C)O1", "assay": "binding, competition with immobilised ligand", "setting": "0.5 µM", "remaining binding [%]": 19}
